From ChEMBL document CHEMBL1152442, “Discovery of a new template for anticancer agents: 2'-deoxy-2'-fluoro-4'-selenoarabinofuranosyl-cytosine (2'-F-4'-seleno-ara-C)” (J Med Chem, 2009)

What was measured:
Assay type in all cases: functional, cell-based
A549 = assay: Cytotoxicity against human A549 cells by sulforhodamine B method
Procedure, shortened: (§1)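 Human tumour lines tested: colon HCT116, lung A549, stomach SNU638, breast T47D, prostate PC-3 and leukaemia K562. Growth was read out by sulforhodamine B protein staining.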

HCT-116 = assay: Cytotoxicity against human HCT116 cells by sulforhodamine B method; procedure, shortened: as §1
PC-3 = assay: Cytotoxicity against human PC3 cells by sulforhodamine B method; procedure, shortened: as §1
SNU-638 = assay: Cytotoxicity against human SNU638 cells by sulforhodamine B method; procedure, shortened: as §1
K562 = assay: Cytotoxicity against human K562 cells by sulforhodamine B method; procedure, shortened: as §1
T47D = assay: Cytotoxicity against human T47D cells by sulforhodamine B method; procedure, shortened: as §1

Row | Structure (SMILES) | IC50 (A549) [nM] | IC50 (HCT-116) [nM] | IC50 (PC-3) [nM] | IC50 (SNU-638) [nM] | IC50 (K562) [nM] | IC50 (T47D) [nM]
1 | Nc1ccn([C@@H]2O[C@H](CO)[C@@H](O)C2(F)F)c(=O)n1 [GEMCITABINE] | 90 | 5 | 40 |  |  | 
2 | Nc1ccn([C@@H]2[Se][C@H](CO)[C@@H](O)[C@@H]2O)c(=O)n1 | 8830 | 7130 |  | 4720 | 86600 | 
3 | Nc1ccn([C@@H]2[Se][C@H](CO)[C@@H](O)[C@@H]2F)c(=O)n1 | 470 | 1100 | 580 | 140 | 630 | 790
4 | Nc1ccn([C@@H]2O[C@H](CO)[C@@H](O)[C@@H]2O)c(=O)n1 [CYTARABINE] | 1900 | 5300 | 55900 | 150 | 50 | 2700
5 | O=c1ccn([C@@H]2[Se][C@H](CO)[C@@H](O)[C@@H]2F)c(=O)[nH]1 | > 100000 | > 100000 | > 100000 | > 100000 | > 100000 | > 100000
6 | O=c1ccn([C@@H]2[Se][C@H](CO)[C@@H](O)[C@@H]2O)c(=O)[nH]1 | > 100000 | > 100000 | > 100000 | > 100000 | > 100000 | > 100000
